{
  "source": "ChEMBL document CHEMBL3352033",
  "about": "“Jatrophanes from Euphorbia squamosa as potent inhibitors of Candida albicans multidrug transporters” (J Nat Prod, 2014)",
  "key": {"[1]": {"test_system": "Saccharomyces cerevisiae", "experiment": "Growth inhibition of Saccharomyces cerevisiae AD1-8u(-) assessed as FIC of compound by checkerboard method", "type": "functional", "procedure,_shortened": "(§1)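 Checkerboard per CLSI: yeast cells (10^4) in 96-well format with fluconazole 0.15−800 μM crossed with inhibitor 0.15−80 μM, grown 48 h at 30 °C in YEPD; growth read by optical density. FIC for FLC = IC50 of FLC in combination/IC50 alone; FIC for inhibitor likewise; FICI from both. Means ± SD of three independent experiments.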"}, "[2]": {"test_system": "Saccharomyces cerevisiae", "experiment": "Growth inhibition of Saccharomyces cerevisiae AD1-8u(-) assessed as FIC index by checkerboard method", "type": "functional", "procedure,_shortened": "as §1"}, "[3]": {"test_system": "Saccharomyces cerevisiae", "experiment": "Growth inhibition of Saccharomyces cerevisiae AD1-8u(-) overexpressing CaCdr1p assessed as FIC of fluconazole by checkerboard method", "type": "functional", "procedure,_shortened": "as §1"}, "[4]": {"test_system": "Saccharomyces cerevisiae", "experiment": "Toxicity against Saccharomyces cerevisiae AD1-8u(-) overexpressing CaCdr1p", "type": "organism-based", "procedure,_shortened": "(§2)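 Yeast cells (10^4) seeded with inhibitor 0.15−80 μM or none, grown 48 h at 30 °C in YEPD; optical density measured. Growth without inhibitor set as 100%, and the concentration giving 50% growth taken as IC50. Means ± SD of three independent experiments, duplicate samples.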"}, "[5]": {"test_system": "Saccharomyces cerevisiae", "experiment": "Growth inhibition of Saccharomyces cerevisiae AD1-8u(-) overexpressing CaCdr1p assessed as FIC of compound by checkerboard method", "type": "functional", "procedure,_shortened": "as §1"}, "[6]": {"test_system": "Saccharomyces cerevisiae", "experiment": "Growth inhibition of Saccharomyces cerevisiae AD1-8u(-) overexpressing CaMdr1p assessed as FIC of fluconazole by checkerboard method", "type": "functional", "procedure,_shortened": "as §1"}, "[7]": {"test_system": "Saccharomyces cerevisiae", "experiment": "Growth inhibition of Saccharomyces cerevisiae AD1-8u(-) overexpressing CaMdr1p assessed as FIC index by checkerboard method", "type": "functional", "procedure,_shortened": "as §1"}, "[8]": {"test_system": "Saccharomyces cerevisiae", "experiment": "Toxicity against Saccharomyces cerevisiae AD1-8u(-)", "type": "organism-based", "procedure,_shortened": "as §2"}, "[9]": {"test_system": "Saccharomyces cerevisiae", "experiment": "Growth inhibition of Saccharomyces cerevisiae AD1-8u(-) assessed as FIC of fluconazole by checkerboard method", "type": "functional", "procedure,_shortened": "as §1"}, "[10]": {"test_system": "Saccharomyces cerevisiae", "experiment": "Growth inhibition of Saccharomyces cerevisiae AD1-8u(-) overexpressing CaCdr1p assessed as FIC index by checkerboard method", "type": "functional", "procedure,_shortened": "as §1"}, "[11]": {"test_system": "Candida albicans", "experiment": "Inhibition of Candida albicans CaCdr1p-mediated drug efflux overexpressed in Saccharomyces cerevisiae assessed as nile red accumulation after 30 mins by flow cytometry", "procedure,_shortened": "(§3)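 Host is S. cerevisiae AD1-8u− deleted for its own multidrug transporters, carrying the C. albicans transporter ORF integrated at the PDR5 locus (AD-CDR1 or AD-MDR1). Cells are grown in YEPD at 30 °C from OD600 0.1 to 0.25, then resuspended as a 5% suspension in YEPD diluted 1:2 with water. NR is 7 μM final with inhibitor at 70 μM, 30 min at 30 °C. Read-out is flow cytometry of 10 000 cells. Three independent experiments.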"}, "[12]": {"test_system": "Saccharomyces cerevisiae", "experiment": "Resistance index, ratio of IC50 for Saccharomyces cerevisiae AD1-8u(-) overexpressing CaMdr1p to IC50 for Saccharomyces cerevisiae AD1-8u(-)", "type": "functional", "procedure,_shortened": "(§4)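 RI computed as the IC50 for the AD-CDR1 or AD-MDR1 strain divided by that for control strain AD1-8u−. Each IC50 comes from optical density after 48 h growth at 30 °C of 10^4 cells with inhibitor at 0.15−80 μM, 50% growth versus untreated. Means ± SD of three independent experiments.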"}, "[13]": {"test_system": "Saccharomyces cerevisiae", "experiment": "Toxicity against Saccharomyces cerevisiae AD1-8u(-) overexpressing CaMdr1p", "type": "organism-based", "procedure,_shortened": "as §2"}, "[14]": {"test_system": "Saccharomyces cerevisiae", "experiment": "Growth inhibition of Saccharomyces cerevisiae AD1-8u(-) overexpressing CaMdr1p assessed as FIC of compound by checkerboard method", "type": "functional", "procedure,_shortened": "as §1"}, "[15]": {"test_system": "Saccharomyces cerevisiae", "experiment": "Resistance index, ratio of IC50 for Saccharomyces cerevisiae AD1-8u(-) overexpressing CaCdr1p to IC50 for Saccharomyces cerevisiae AD1-8u(-)", "type": "functional", "procedure,_shortened": "as §4"}, "[16]": {"test_system": "Candida albicans", "experiment": "Inhibition of Candida albicans CaMdr1p-mediated drug efflux overexpressed in Saccharomyces cerevisiae assessed as nile red accumulation after 30 mins by flow cytometry", "procedure,_shortened": "as §3"}},
  "note": "Calls of active or inactive are those of the source. No cut-off for these calls is given here.",
  "data": [
    {"molecule": "CC(=O)O[C@@H]1[C@@H](OC(C)=O)C(C)(C)/C=C/[C@H](C)C(=O)[C@@]2(OC(C)=O)C[C@@H](C)[C@H](OC(=O)c3ccccc3)/C2=C/[C@](C)(O)[C@@H]1OC(C)=O", "values": [
      {"measurement": "FIC50", "setting": "[1]", "result": 0.07},
      {"measurement": "fractional inhibitory concentration index (FICI)", "setting": "[2]", "result": 1.27},
      {"measurement": "FIC50", "setting": "[3]", "result": 0.02},
      {"measurement": "IC50", "setting": "[4]", "result": 26.7, "unit": "µM"},
      {"measurement": "FIC50", "setting": "[5]", "result": 0.01},
      {"measurement": "FIC50", "setting": "[6]", "result": 0.5},
      {"measurement": "fractional inhibitory concentration index (FICI)", "setting": "[7]", "result": 0.52},
      {"measurement": "IC50", "setting": "[8]", "result": 2.3, "unit": "µM"},
      {"measurement": "FIC50", "setting": "[9]", "result": 1.2},
      {"measurement": "fractional inhibitory concentration index (FICI)", "setting": "[10]", "result": 0.03},
      {"measurement": "inhibition", "setting": "[11]", "result": 88, "unit": "%"},
      {"measurement": "Ratio IC50", "setting": "[12]", "result": 12.3},
      {"measurement": "IC50", "setting": "[13]", "result": 28.3, "unit": "µM"},
      {"measurement": "FIC50", "setting": "[14]", "result": 0.02},
      {"measurement": "Ratio IC50", "setting": "[15]", "result": 11.6},
      {"measurement": "inhibition", "setting": "[16]", "result": "Active"}
    ]},
    {"molecule": "CC(=O)O[C@@H]1[C@H](C)/C=C/C(C)(C)C(=O)C[C@@H](OC(=O)c2ccccc2)/C(C)=C/[C@H]2[C@@H](OC(=O)c3ccccc3)[C@H](C)C[C@]12OC(C)=O", "values": [
      {"measurement": "inhibition", "setting": "[11]", "result": "inactive"}
    ]},
    {"molecule": "CC(=O)O[C@@H]1[C@@H](O)[C@@H](OC(C)=O)/C(C)=C/[C@H]2[C@@H](OC(=O)c3ccccc3)[C@H](C)C[C@]2(OC(C)=O)[C@H](OC(C)=O)[C@@H](C)/C=C/C1(C)C", "values": [
      {"measurement": "FIC50", "setting": "[1]", "result": 0.07},
      {"measurement": "fractional inhibitory concentration index (FICI)", "setting": "[2]", "result": 1.27},
      {"measurement": "FIC50", "setting": "[3]", "result": 0.08},
      {"measurement": "IC50", "setting": "[4]", "result": 3.7, "unit": "µM"},
      {"measurement": "FIC50", "setting": "[5]", "result": 0.34},
      {"measurement": "FIC50", "setting": "[6]", "result": 1},
      {"measurement": "fractional inhibitory concentration index (FICI)", "setting": "[7]", "result": 1.36},
      {"measurement": "IC50", "setting": "[8]", "result": 2.3, "unit": "µM"},
      {"measurement": "FIC50", "setting": "[9]", "result": 1.2},
      {"measurement": "fractional inhibitory concentration index (FICI)", "setting": "[10]", "result": 0.42},
      {"measurement": "inhibition", "setting": "[11]", "result": "Active"},
      {"measurement": "Ratio IC50", "setting": "[12]", "result": 1.5},
      {"measurement": "IC50", "setting": "[13]", "result": 3.5, "unit": "µM"},
      {"measurement": "FIC50", "setting": "[14]", "result": 0.36},
      {"measurement": "Ratio IC50", "setting": "[15]", "result": 1.6}
    ]},
    {"molecule": "C=C1CC(OC(C)=O)C(=O)C(C)(C)/C=C/[C@H](C)[C@@H](OC(C)=O)[C@@]2(OC(C)=O)C[C@@H](C)[C@H](OC(=O)c3ccccc3)[C@@H]2[C@H]1OC(C)=O", "note": "(some centres not stated)", "values": [
      {"measurement": "FIC50", "setting": "[1]", "result": 0.07},
      {"measurement": "fractional inhibitory concentration index (FICI)", "setting": "[2]", "result": 1.27},
      {"measurement": "FIC50", "setting": "[3]", "result": 0.04},
      {"measurement": "IC50", "setting": "[4]", "result": 31.7, "unit": "µM"},
      {"measurement": "FIC50", "setting": "[5]", "result": 0.02},
      {"measurement": "FIC50", "setting": "[6]", "result": 1},
      {"measurement": "fractional inhibitory concentration index (FICI)", "setting": "[7]", "result": 1.02},
      {"measurement": "IC50", "setting": "[8]", "result": 2.3, "unit": "µM"},
      {"measurement": "FIC50", "setting": "[9]", "result": 1.2},
      {"measurement": "fractional inhibitory concentration index (FICI)", "setting": "[10]", "result": 0.06},
      {"measurement": "inhibition", "setting": "[11]", "result": "Active"},
      {"measurement": "Ratio IC50", "setting": "[12]", "result": 10.9},
      {"measurement": "IC50", "setting": "[13]", "result": 25, "unit": "µM"},
      {"measurement": "FIC50", "setting": "[14]", "result": 0.02},
      {"measurement": "Ratio IC50", "setting": "[15]", "result": 13.8}
    ]},
    {"molecule": "C=C1[C@H](OC(C)=O)[C@@H](OC(C)=O)[C@@H](OC(C)=O)C(C)(C)/C=C/[C@H](C)C(=O)[C@@]2(OC(C)=O)C[C@H](C)[C@H](OC(C)=O)[C@@H]2[C@H]1OC(=O)c1ccccc1", "values": [
      {"measurement": "inhibition", "setting": "[11]", "result": "inactive"}
    ]},
    {"molecule": "CC(=O)O[C@@H]1[C@@H](OC(C)=O)C(C)(C)/C=C/[C@H](C)[C@@H](OC(C)=O)[C@@]2(OC(C)=O)C[C@@H](C)[C@H](OC(=O)c3ccccc3)/C2=C\\[C@](C)(O)[C@@H]1O", "values": [
      {"measurement": "inhibition", "setting": "[11]", "result": "inactive"}
    ]},
    {"molecule": "C=C1[C@H](OC(=O)c2ccccc2)[C@H]2[C@@H](OC(C)=O)[C@@H](C)C[C@]2(OC(C)=O)C(=O)[C@@H](C)/C=C/C(C)(C)C(=O)[C@H](OC(C)=O)[C@H]1OC(C)=O", "values": [
      {"measurement": "inhibition", "setting": "[11]", "result": "inactive"}
    ]},
    {"molecule": "C=C1CCC(=O)C(C)(C)/C=C/[C@H](C)C(=O)[C@@]2(OC(C)=O)C[C@H](C)[C@H](OC(=O)c3ccccc3)[C@@H]2[C@H]1OC(C)=O", "values": [
      {"measurement": "inhibition", "setting": "[11]", "result": "Active"},
      {"measurement": "inhibition", "setting": "[16]", "result": "Active"}
    ]}
  ]
}
